In the RNAGym collection of RNA variant scans (doi:10.1126/science.aae0568):
Fewer inactive variants are shown than the library holds.

B1: tRNA (parent)
chain: GUUCCGUUGGCGUAAUGGUAACGCGUCUCCCUCCUAAGGAGAAGACUGCGGGUUCGAGUCCCGUACGGAACG

Variants of: B1
Experiment: yeast fitness relative to wild type (ratio to wild type); higher = fitter; tRNA-Arg(CCU), competitive growth, 37 C, YPD
Summary of the method: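 A pool of Saccharomyces cerevisiae strains, each with a tRNA-Arg(CCU) gene variant at the native genomic locus, was competed in YPD at 37°C for 24 hours across six parallel replicates. The variants had been chemically synthesised at a 3% per-site mutation rate over 69 sites, and gene amplicons before and after competition were read by 100-nucleotide paired-end sequencing. Darwinian fitness relative to wild type rested on changes in genotype frequencies. Genotypes required ≥ 100 starting reads, and estimates < 0.5 were set to 0.5.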

Row | Variant | yeast fitness
1 | GUUCCGUUGGCGUAAUGGUAACGCGUCUCGCUCCUAAGGAGCAGACUGCGGGUUCGAGUCCCGUACGGAACG | 0.631
2 | GUUCCGUUGGCGUAAUGGUAACGCGUCUCGCUCCUAAGGAGGAGACUGCGGGUUCGAGUCCCGUACGGAACG | 0.626
3 | GUUCCGUUGGCGUAAUGGUAACGCGUCUCGCUCCUUAGGAGAAGACUGCGGGUUCGAGUCCCGUACGGAACG | 0.538
4 | GUUCCGUUGGCGUAAUGGUAACGCGUCUCGCUCCUCAGGAGAAGACUGCGGGUUCGAGUCCCGUACGGAACG | 0.561
5 | GUUCCGUUGGCGUAAUGGUAACGCGUCUCGCUCCUGAGGAGAAGACUGCGGGUUCGAGUCCCGUACGGAACG | 0.679
6 | GUUCCGUUGGCGUAAUGGUAACGCGUCUCGCUCCUAGGGAGAAGACUGCGGGUUCGAGUCCCGUGCGGAACG | ≤ 0.5
7 | GUUCCGUUGGCGUAAUGGUAACGCGUCUCGCUCCUAAGGAGGAGGCUGCGGGUUCGAGUCCCGUACGGAACG | ≤ 0.5
8 | GUUCCGUUGGCGUAAUGGUAACGCGUCUCACUCCUAAGGAGAAGACUGCGGGUUCGAGUCCUAUACGGGACG | ≤ 0.5
9 | GUUCCGUUGGCGUAAUGGUAACGCGUCUCACUCCUAAGGAGAAGACUGCGGGUUCGAGUCCCACACGGAACG | 0.893
10 | GUUCCGUUGGCGUAAUGGUAACGCGUCUCGCUCCUAAGGCGAAGACUGCGGGUUCGAGUCCCGAACGGAACG | 0.565
11 | GUUCCGUUGGCGUAAUGGUAACGCGUCUCACUCCUAAGGAGAAAUCUGCGGGUUCGAGUCCUGUACGGAACG | ≤ 0.5
12 | GUUCCGUUGGCGUAAUGGUAACGCGUCUCACUCCUAAGGAGAAGACUGCGGGUUCUAGUCCCGUGCGGAACG | ≤ 0.5
13 | GUUCCGUUGGCGUAAUGGUAACGCGUCUCGCUCCUGAGGAGAAGACUGCGGGUUCGUGUCCCGUUUGGAACG | ≤ 0.5
14 | GUUCCGUUGGCGUAAUGGUAACGCGUCUCACUCCUAAGGAGAAGACCGCGGGUUCGAAUCCCGUACGGUACG | 0.563
15 | GUUCCGUUGGCGUAAUGGUAACGCGUCUCACUCCUAAGGAGAAGACUGCAGGUUCGAGUCCCGUCCGGAACG | 0.628
16 | GUUCCGUUGGCGUAAUGGUAACGCGUCUCACUCCAAAGGAGAAGACUGCGGGUUCGAGUCGCGUACGGAACG | ≤ 0.5
17 | GUUCCGUUGGCGUAAUGGUAACGCGUCUCACUCCUAAGGAGAAGACCGCGGGUUCGAGUCCCGUACUGAACG | ≤ 0.5
18 | GUUCCGUUGGCGUAAUGGUAACGCGUCUCGCUCCUAAGGAGUAGGCUGCGGGUUCGAGUCUCGUACAGAACG | ≤ 0.5
19 | GUUCCGUUGGCGUAAUGGUAACGCGUCUCGCUCCUAAGGAGAAGGCUGCGGGUUCGAGUCCCGUACGGAACG | 0.698

Row | Variant | yeast fitness
20 | GUUCCGUUGGCGUAAUGGUAACGCGUCUCGCUCCUAAGGAGUAGACUGCGCGUUCGAGUCCCGUACGGAACG | ≤ 0.5
21 | GUUCCGUUGGCGUAAUGGUAACGCGUCUCACUCCUAAGGAGAAGACUGCGGGUUCGAGUCCCCUACGGAACG | 0.774
22 | GUUCCGUUGGCGUAAUGGUAACGCGUCUCACUCCUAAAGAGAAGACUGCGGAUUAGAGUCCCGUCCGGAACG | ≤ 0.5
23 | GUUCCGUUGGCGUAAUGGUAACGCGUCUCACUCCUAACGAGAAGACUGCGGGUUCGAGUCACGUACGGAACG | 0.51
24 | GUUCCGUUGGCGUAAUGGUAACGCGUCUCACUCCUAAGGAGAAGACCGCGGGUUCGAGUCCCGUACGGAACG | 0.775
25 | GUUCCGUUGGCGUAAUGGUAACGCGUCUCACUCCUAAGGAGAAGACUGCGGGUUCGAGUCCCGUAAGGAACG | 0.636
26 | GUUCCGUUGGCGUAAUGGUAACGCGUCUCGCUCCUAAGGAGUAGGCUGCGGGUUCGAGUCCCGUACGGAACG | ≤ 0.5
27 | GUUCCGUUGGCGUAAUGGUAACGCGUCUCACUCCUAAGGAGAAGACUGCGGGUUUGAGUCCGGUACGGAACG | 0.508
28 | GUUCCGUUGGCGUAAUGGUAACGCGUCUCACGCCUAAGGAGAAGACUGCGGGUUCGAGUCCCGUACAGCACG | ≤ 0.5
29 | GUUCCGUUGGCGUAAUGGUAACGCGUCUCACUCCUAAGGAGAACACUGCGGGUUCGAGACCCGUACGGAACG | ≤ 0.5
30 | GUUCCGUUGGCGUAAUGGUAACGCGUCUCACUCCUAAGGAGAAGACUGCGGGUUCGAGUCCUAUACGGAACG | ≤ 0.5
31 | GUUCCGUUGGCGUAAUGGUAACGCGUCUCACUCCUAAGGAGAAGACUGCGGGGUCGAGUGCAGUACGGAUCG | 0.515
32 | GUUCCGUUGGCGUAAUGGUAACGCGUCUCACUCCUAAGGAGAAGACUGCGGGUUCGAGUCACGUACGGCACG | 0.609
33 | GUUCCGUUGGCGUAAUGGUAACGCGUCUCACUCCUAAGGACAAGACUGCGAGUUCGAGUCCCGUACGGAACG | ≤ 0.5
34 | GUUCCGUUGGCGUAAUGGUAACGCGUCUCGCUCCUAUGGAGAAGACUGCGGGUUCGAGUCUCGUACGGAACG | ≤ 0.5
35 | GUUCCGUUGGCGUAAUGGUAACGCGUCUCACUCCUAAGGAGAAGACUGCGGGUUCGAGUCCGGUACGGAUCG | 0.547
36 | GUUCCGUUGGCGUAAUGGUAACGCGUCUCGCUCCUACGGAGAAGAGUGCGGGUUCAAGUCCCGUACGGAACG | ≤ 0.5
37 | GUUCCGUUGGCGUAAUGGUAACGCGUCUCGCUCCUAAGGAGAAGACUGCGGGUUCGGGUCCCGUACGGAACG | 0.616
38 | GUUCCGUUGGCGUAAUGGUAACGCGUCUCGCUCCUAAGGAGAAGACUGCGGGUUCGAGUCCCGUACGGAACG | 0.68
